According to ChEMBL document CHEMBL3997844, “Synthesis and anti-inflammatory activity of isoquebecol” (Bioorg Med Chem, 2017):

Tests used:
[1] = Cytotoxicity against human U937-derived macrophage-like cells assessed as reduction in cell viability after 24 hrs by MTT assay; format: cell-based, U-937; details: read-out: MNCC
Method in brief: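 PMA-differentiated U937 macrophage-like cells (1×10^6 cells/well, RPMI-1% FBS) exposed to 2-fold serial dilutions from 1000 to 7.81 µM for 24 h. Viability read by MTT assay; highest non-cytotoxic concentration recorded.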

U-937 [2] = assay: Anti-inflammatory activity in human U937-derived macrophage-like cells assessed as inhibition of LPS-induced IL-6 secretion at 250 uM preincubated for 2 hrs followed by LPS addition measured after 24 hrs by ELISA relative to control; format: functional
U-937 [3] = assay: Anti-inflammatory activity in human U937-derived macrophage-like cells assessed as inhibition of LPS-induced IL-6 secretion at 125 uM preincubated for 2 hrs followed by LPS addition measured after 24 hrs by ELISA relative to control; format: functional
U-937 [4] = assay: Anti-inflammatory activity in human U937-derived macrophage-like cells assessed as inhibition of LPS-induced IL-6 secretion at 500 uM preincubated for 2 hrs followed by LPS addition measured after 24 hrs by ELISA relative to control; format: functional
U-937 [5] = assay: Anti-inflammatory activity in human U937-derived macrophage-like cells assessed as inhibition of LPS-induced IL-6 secretion at 62.5 uM preincubated for 2 hrs followed by LPS addition measured after 24 hrs by ELISA relative to control; format: functional
U-937 [6] = assay: Anti-inflammatory activity in human U937-derived macrophage-like cells assessed as inhibition of LPS-induced IL-6 secretion at 31.25 uM preincubated for 2 hrs followed by LPS addition measured after 24 hrs by ELISA relative to control; format: functional
U-937 [7] = assay: Anti-inflammatory activity in human U937-derived macrophage-like cells assessed as inhibition of LPS-induced IL-6 secretion preincubated for 2 hrs followed by LPS addition measured after 24 hrs by ELISA; format: functional, cell-based

With COc1ccc(Cc2ccc(OC)c(O)c2)cc1O the MNTC at 24 h [1] was 500 µM, the inhibition at 250 µM (U-937 [2]) was 92.5% and the inhibition at 125 µM (U-937 [3]) was 50.7%. For the same compound, the inhibition at 500 µM (U-937 [4]) was 99.8%.

CCOC(=O)C(=C(c1ccccc1)c1ccccc1)c1ccccc1 gave an MNTC at 24 h [1] of under 15.6 µM, an inhibition at 250 µM (U-937 [2]) of 100% and an inhibition at 125 µM (U-937 [3]) of 11%. It also gave an inhibition at 62.5 µM (U-937 [5]) of 0.5%, an inhibition at 31.25 µM (U-937 [6]) of 0.5% and an inhibition at 500 µM (U-937 [4]) of 100%.

For COc1cc(C(O)CO)ccc1O (centres undefined), the MNTC at 24 h [1] was 500 µM, the inhibition at 250 µM (U-937 [2]) was 8% and the inhibition at 125 µM (U-937 [3]) was 2.1%. It also gave an inhibition at 500 µM (U-937 [4]) of 86.8%.

COc1cc(Cc2ccc(O)c(OC)c2)ccc1O showed an MNTC at 24 h [1] of 500 µM, an inhibition at 250 µM (U-937 [2]) of 90.5% and an inhibition at 125 µM (U-937 [3]) of 27.5%. For the same compound, the inhibition at 500 µM (U-937 [4]) was 98.1%.

In the case of OCC(c1ccccc1)C(c1ccccc1)c1ccccc1 (centres undefined), the MNTC at 24 h [1] is reported as 31.2 µM, the inhibition at 250 µM (U-937 [2]) is reported as 100% and the inhibition at 125 µM (U-937 [3]) is reported as 100%. It also gave an inhibition at 62.5 µM (U-937 [5]) of 15.6%, an inhibition at 31.25 µM (U-937 [6]) of 1.4% and an inhibition at 500 µM (U-937 [4]) of 100%.

Compound COc1cc(CC(=O)O)ccc1O [HOMOVANILLIC ACID] has an MNTC at 24 h [1] of over 1000 µM, an inhibition at 250 µM (U-937 [2]) of 0.2% and an inhibition at 125 µM (U-937 [3]) of 0.3%. It also gave an inhibition at 500 µM (U-937 [4]) of 0.6%.

COc1cc(CCO)ccc1O gave an MNTC at 24 h [1] of over 1000 µM, an inhibition at 250 µM (U-937 [2]) of 0.9% and an inhibition at 125 µM (U-937 [3]) of 1.1%. For the same compound, the inhibition at 500 µM (U-937 [4]) was 1.2%.

For COc1ccc(C(O)CO)cc1O (centres undefined), the MNTC at 24 h [1] was 500 µM, the inhibition at 250 µM (U-937 [2]) was 20.9% and the inhibition at 125 µM (U-937 [3]) was 1.4%. It also gave an inhibition at 500 µM (U-937 [4]) of 83.8%.

Compound CCOC(=O)C(c1ccc(O)c(OC)c1)C(c1ccc(O)c(OC)c1)c1ccc(O)c(OC)c1 (centres undefined) has an MNTC at 24 h [1] of 250 µM, an inhibition at 250 µM (U-937 [2]) of 91.9% and an inhibition at 125 µM (U-937 [3]) of 34.6%. The inhibition at 62.5 µM (U-937 [5]) was 9.4%, the inhibition at 31.25 µM (U-937 [6]) was 4% and the inhibition at 500 µM (U-937 [4]) was 100%.

In the case of COc1ccc(C(=O)CO)cc1O, the MNTC at 24 h [1] is reported as 500 µM, the inhibition at 250 µM (U-937 [2]) is reported as 24.1% and the inhibition at 125 µM (U-937 [3]) is reported as 0.8%. For the same compound, the inhibition at 500 µM (U-937 [4]) was 92.5%.

Compound COc1ccc(CC(=O)O)cc1O has an MNTC at 24 h [1] of over 1000 µM, an inhibition at 250 µM (U-937 [2]) of 2.1% and an inhibition at 125 µM (U-937 [3]) of 0.5%. The inhibition at 500 µM (U-937 [4]) was 2%.

CCOC(=O)Cc1ccc(OC)c(O)c1 gave an MNTC at 24 h [1] of over 1000 µM, an inhibition at 250 µM (U-937 [2]) of 3.2% and an inhibition at 125 µM (U-937 [3]) of 0.8%. It also gave an inhibition at 500 µM (U-937 [4]) of 8.3%.

For CCOC(=O)C(=C(c1ccc(OC)c(O)c1)c1ccc(OC)c(O)c1)c1ccc(OC)c(O)c1, the MNTC at 24 h [1] was 62.5 µM, the inhibition at 250 µM (U-937 [2]) was 100% and the inhibition at 125 µM (U-937 [3]) was 97.8%. The inhibition at 62.5 µM (U-937 [5]) was 31.2%, the inhibition at 31.25 µM (U-937 [6]) was 0.8% and the inhibition at 500 µM (U-937 [4]) was 100%.

CCOC(=O)Cc1ccc(O)c(OC)c1 showed an MNTC at 24 h [1] of over 1000 µM, an inhibition at 250 µM (U-937 [2]) of 0.4% and an inhibition at 125 µM (U-937 [3]) of 0.2%. It also gave an inhibition at 500 µM (U-937 [4]) of 0.8%.

COc1cc(C(=O)CO)ccc1O showed an MNTC at 24 h [1] of 500 µM, an inhibition at 250 µM (U-937 [2]) of 64.4% and an inhibition at 125 µM (U-937 [3]) of 4.9%. The inhibition at 500 µM (U-937 [4]) was 90.1%.

For COc1ccc(CCO)cc1O, the MNTC at 24 h [1] was over 1000 µM, the inhibition at 250 µM (U-937 [2]) was 2.7% and the inhibition at 125 µM (U-937 [3]) was 0.9%. It also gave an inhibition at 500 µM (U-937 [4]) of 5.1%.

Work on CCOC(=O)C(=C(c1ccc(O)c(OC)c1)c1ccc(O)c(OC)c1)c1ccc(O)c(OC)c1 yielded an MNTC at 24 h [1] of 62.5 µM, an inhibition at 250 µM (U-937 [2]) of 100% and an inhibition at 125 µM (U-937 [3]) of 99.5%. For the same compound, the inhibition at 62.5 µM (U-937 [5]) was 11.2%, the inhibition at 31.25 µM (U-937 [6]) was 2.5% and the inhibition at 500 µM (U-937 [4]) was 100%.

COc1cc(C(CO)C(c2ccc(O)c(OC)c2)c2ccc(O)c(OC)c2)ccc1O (centres undefined) showed an MNTC at 24 h [1] of 500 µM, an inhibition at 250 µM (U-937 [2]) of 84.7% and an inhibition at 125 µM (U-937 [3]) of 55.3%. It also gave an inhibition at 62.5 µM (U-937 [5]) of 4.7%, an inhibition at 31.25 µM (U-937 [6]) of 3.7% and an inhibition at 500 µM (U-937 [4]) of 93.8%. The inhibition (U-937 [7]) was “Dose-dependent effect”.

Work on CCOC(=O)C(c1ccc(OC)c(O)c1)C(c1ccc(OC)c(O)c1)c1ccc(OC)c(O)c1 (centres undefined) yielded an MNTC at 24 h [1] of 62.5 µM, an inhibition at 250 µM (U-937 [2]) of 96.8% and an inhibition at 125 µM (U-937 [3]) of 41.3%. The inhibition at 62.5 µM (U-937 [5]) was 5.9%, the inhibition at 31.25 µM (U-937 [6]) was 3% and the inhibition at 500 µM (U-937 [4]) was 100%.

In the case of CCOC(=O)C(c1ccccc1)C(c1ccccc1)c1ccccc1 (centres undefined), the MNTC at 24 h [1] is reported as 62.5 µM, the inhibition at 250 µM (U-937 [2]) is reported as 85.3% and the inhibition at 125 µM (U-937 [3]) is reported as 2%. The inhibition at 62.5 µM (U-937 [5]) was 0.4%, the inhibition at 31.25 µM (U-937 [6]) was 0.2% and the inhibition at 500 µM (U-937 [4]) was 99.8%.

Work on COc1ccc(C(CO)C(c2ccc(OC)c(O)c2)c2ccc(OC)c(O)c2)cc1O (centres undefined) yielded an MNTC at 24 h [1] of 250 µM, an inhibition at 250 µM (U-937 [2]) of 96.9% and an inhibition at 125 µM (U-937 [3]) of 48.3%. It also gave an inhibition at 62.5 µM (U-937 [5]) of 43.3%, an inhibition at 31.25 µM (U-937 [6]) of 34.5% and an inhibition at 500 µM (U-937 [4]) of 99.7%. For the same compound, the inhibition (U-937 [7]) was “Dose-dependent effect”.
